# Measured values of several laboratories.
# Lines come from different studies, so protocols differ.
SMILES,target or system,test,test system,setting,endpoint,value
O=C1C(NCCc2ccc(O)cc2)=CC2=NCCc3c[nH]c1c32,Plasmodium falciparum,"parasite growth, SYBR Green",DD2,blood stage,IC50,291 nM
COc1ccc(C(=O)/C=C/c2cn(Cc3cn(-c4ccnc5cc(Cl)ccc45)nn3)c3ccccc23)cc1OC,Plasmodium falciparum,"parasite growth, SYBR Green",3D7,"5 µM, blood stage",inhibition,-4%
C=C(F)C(=O)N1CCN(c2nc(OC[C@@H]3CCCN3C)nc3c2CCN(c2cccc4cccc(Cl)c24)C3)C[C@@H]1CC#N,KYSE-410,"cell growth or viability, ATP luminescence",,3D culture,IC50,107 nM
O=C(NO)c1ccc(CNc2nc3cccc(-c4ccc5c(c4)OCO5)n3n2)cc1,NCI-H460,"cell growth or viability, SRB",,,GI50,680 nM
COCC(=O)N1CCCC(C(=O)NCc2nc(-c3ccccc3)cs2)C1 (racemic),Plasmodium falciparum,"parasite growth, SYBR Green",,72 h,EC50,150 nM
CNc1ncc2c(/C=C/C(=O)N3CCC(OC)CC3)nn(Cc3ccc(OC)cc3)c2n1,FLO-1,"cell growth or viability, resazurin",,5 days,EC50,1130 nM
O=C(/C=C/c1cn(Cc2cn(-c3ccnc4cc(Cl)ccc34)nn2)c2ccccc12)c1ccc(F)cc1,Plasmodium falciparum,"parasite growth, SYBR Green",3D7,"5 µM, blood stage",inhibition,15.8%
O=C1C=C2NCCc3c[nH]c(c32)C1=O,Plasmodium falciparum,"parasite growth, SYBR Green",DD2,blood stage,IC50,23700 nM
Nc1ncnc2c1c(/C=C/C(=O)N1CCC(O)CC1)nn2CC1CCCC1,FLO-1,"cell growth or viability, resazurin",,5 days,EC50,> 30000 nM
Cn1cc2c3c1C(=O)C(NCCc1ccc(O)cc1)=CC3=[N+](C)CC2,Plasmodium falciparum,"parasite growth, SYBR Green",W2,blood stage,IC50,394 nM
O=C(/C=C/c1cn(Cc2cn(-c3ccnc4cc(Cl)ccc34)nn2)c2ccccc12)c1cc(OCc2ccccc2)cc(OCc2ccccc2)c1,Plasmodium falciparum,"parasite growth, SYBR Green",3D7,"10 µM, blood stage",inhibition,49%
CNc1ncc2c(/C=C/C(=O)N3CCC(O)CC3)nn(CC3CCCC3)c2n1,FLO-1,"cell growth or viability, resazurin",,5 days,EC50,> 30000 nM
C=CC(=O)NC1CCN(c2ncc3ncnc(Nc4ccc(Oc5ccc6c(c5)ncn6C)c(C)c4)c3n2)CC1,MDA-MB-453,cell growth or viability,,,EC50,35.2 nM
CCOC(Cn1nc(/C=C/C(=O)N2CCC(OC)CC2)c2cnc(NC)nc21)OCC,FLO-1,"cell growth or viability, resazurin",,5 days,EC50,> 30000 nM
O=C(/C=C/c1cn(Cc2cn(-c3ccnc4cc(Cl)ccc34)nn2)c2ccccc12)c1cccc([N+](=O)[O-])c1,Plasmodium falciparum,"parasite growth, SYBR Green",3D7,"10 µM, blood stage",inhibition,36%
